ChEMBL document CHEMBL1240399 (Antimicrob Agents Chemother, 2010)
In brackets after ≈: the same amount, converted by molar mass.

Key:
Pseudomonas aeruginosa [1] = assay: Antibacterial activity against Pseudomonas aeruginosa NL68 expressing GES-13 beta lactamase; assay type: functional
Escherichia coli [2] = assay: Antibacterial activity against Escherichia coli DH5alpha pB-ges-1; assay type: functional
Escherichia coli [3] = assay: Antibacterial activity against Escherichia coli DH5alpha pB-ges-1in presence of 2 ug/ml clavulanic acid; assay type: functional
Escherichia coli [4] = assay: Antibacterial activity against Escherichia coli DH5alpha; assay type: functional
Escherichia coli [5] = assay: Antibacterial activity against Escherichia coli DH5alpha pB-ges-13 plasmid; assay type: functional
Escherichia coli [6] = assay: Antibacterial activity against Escherichia coli DH5alpha pB-ges-13 plasmid in presence of 2 ug/ml clavulanic acid; assay type: functional
Escherichia coli [7] = assay: Antibacterial activity against Escherichia coli DH5alpha in presence of 2 ug/ml clavulanic acid; assay type: functional
Escherichia coli [8] = assay: microbe, parasite or virus in culture; conditions: DH5alpha
Pseudomonas aeruginosa [9] = assay: microbe, parasite or virus in culture; conditions: NL68
Escherichia coli [10] = assay: microbe, parasite or virus in culture; conditions: DH5alpha; remark: listed apart in the source
Pseudomonas aeruginosa [11] = assay: Antibacterial activity against Pseudomonas aeruginosa NL68 expressing GES-13 beta lactamase in presence of 4 ug/ml Tazobactam; assay type: functional
Escherichia coli [12] = assay: microbe, parasite or virus in culture; conditions: DH5alpha; remark: listed apart in the source
Beta-lactamase GES-13 = Beta-lactamase GES-13 (Pseudomonas aeruginosa, UniProt D1MIX9); assay: Inhibition of Pseudomonas aeruginosa GES-13 beta lactamase
How it was run: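 GES-13 purified from E. coli DH5α carrying pB-ges13: sonicated in 20 mM Tris pH 8.0, then Q-Sepharose and S-Sepharose chromatography, >95% pure by SDS-PAGE. Enzyme preincubated with a range of inhibitor concentrations for 3 min at 30°C. Residual hydrolysis of 100 μM cephalothin reporter followed spectrophotometrically. Value given as IC50.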

Chain of Beta-lactamase GES-13 (D1MIX9 whole entry): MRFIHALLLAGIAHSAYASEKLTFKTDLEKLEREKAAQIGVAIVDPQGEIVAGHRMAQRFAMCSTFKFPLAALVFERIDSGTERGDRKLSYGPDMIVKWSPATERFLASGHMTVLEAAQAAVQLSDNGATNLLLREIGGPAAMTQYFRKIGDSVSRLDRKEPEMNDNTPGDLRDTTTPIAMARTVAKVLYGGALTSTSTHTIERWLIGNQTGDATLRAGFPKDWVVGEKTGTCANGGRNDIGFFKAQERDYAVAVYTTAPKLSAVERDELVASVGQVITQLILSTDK

Row | Structure (SMILES) | MIC (Pseudomonas aeruginosa [1]) [µg/mL] | MIC (Escherichia coli [2]) [µg/mL] | MIC (Escherichia coli [3]) [µg/mL] | MIC (Escherichia coli [4]) [µg/mL] | MIC (Escherichia coli [5]) [µg/mL] | MIC (Escherichia coli [6]) [µg/mL] | MIC (Escherichia coli [7]) [µg/mL] | MIC (Escherichia coli [8]) [µg/mL] | MIC (Pseudomonas aeruginosa [9]) [µg/mL] | MIC (Escherichia coli [10]) [µg/mL] | MIC (Pseudomonas aeruginosa [11]) [µg/mL] | MIC (Escherichia coli [12]) [µg/mL] | IC50 (Beta-lactamase GES-13) [nM]
1 | CO/N=C(\C(=O)N[C@@H]1C(=O)N2C(C(=O)[O-])=C(C[N+]3(C)CCCC3)CS[C@H]12)c1csc(N)n1 | 64 (≈ 133 µM) | 1 (≈ 2.08 µM) |  |  |  |  |  |  |  |  |  |  | 
2 | CC1(C)S[C@@H]2[C@H](NC(=O)[C@H](N)c3ccc(O)cc3)C(=O)N2[C@H]1C(=O)O [AMOXICILLIN] |  | ≥ 512 | 64 | 2 (≈ 5.47 µM) | ≥ 512 | 32 | 2 |  |  |  |  |  | 
3 | C[C@H]1[C@H](NC(=O)/C(=N\OC(C)(C)C(=O)O)c2csc(N)n2)C(=O)N1S(=O)(=O)O [AZTREONAM] |  | 1 (≈ 2.3 µM) |  |  | 8 (≈ 18.4 µM) |  |  |  |  |  |  |  | 
4 | N[C@@H](C(=O)N[C@@H]1C(=O)N2C(C(=O)O)=C(Cl)CS[C@H]12)c1ccccc1 [CEFACLOR ANHYDROUS] |  | ≥ 512 |  | 4 (≈ 10.9 µM) | ≥ 512 |  |  |  |  |  |  |  | 
5 | CO/N=C(\C(=O)N[C@@H]1C(=O)N2C(C(=O)O)=C(COC(C)=O)CS[C@H]12)c1csc(N)n1 [CEFOTAXIME] |  | 4 (≈ 8.78 µM) |  | 0.12 (≈ 0.263 µM) | 8 (≈ 17.6 µM) |  |  |  |  |  |  |  | 
6 | CO[C@@]1(NC(=O)Cc2cccs2)C(=O)N2C(C(=O)O)=C(COC(N)=O)CS[C@@H]21 [CEFOXITIN] |  | 8 (≈ 18.7 µM) |  | 4 (≈ 9.36 µM) | 8 (≈ 18.7 µM) |  |  |  |  |  |  |  | 
7 | CC(C)(O/N=C(\C(=O)N[C@@H]1C(=O)N2C(C(=O)[O-])=C(C[n+]3ccccc3)CS[C@H]12)c1csc(N)n1)C(=O)O [CEFTAZIDIME] | ≥ 512 | 256 (≈ 468 µM) | 16 | 0.5 (≈ 0.915 µM) | ≥ 512 | 16 | 0.5 | 16 (≈ 29.3 µM) | ≥ 512 | 4 (≈ 7.32 µM) | 256 | 0.5 (≈ 0.915 µM) | 
8 | CO/N=C(\C(=O)N[C@@H]1C(=O)N2C(C(=O)O)=C(CSc3nc(=O)c(O)nn3C)CS[C@H]12)c1csc(N)n1 [CEFTRIAXONE] |  | 16 (≈ 28.9 µM) |  | 0.12 (≈ 0.216 µM) | 16 (≈ 28.9 µM) |  |  |  |  |  |  |  | 
9 | CO/N=C(\C(=O)N[C@@H]1C(=O)N2C(C(=O)O)=C(COC(N)=O)CS[C@H]12)c1ccco1 [CEFUROXIME] |  | ≥ 512 |  | 2 (≈ 4.71 µM) | ≥ 512 |  |  |  |  |  |  |  | 
10 | C[C@@H](O)[C@H]1C(=O)N2C(C(=O)O)=C(SCCNC=N)C[C@H]12 [IMIPENEM ANHYDROUS] | 16 (≈ 53.4 µM) |  |  |  |  |  |  |  |  |  | 16 |  | 150
11 | C[C@@H](O)[C@H]1C(=O)N2C(C(=O)O)=C(S[C@@H]3CN[C@H](C(=O)N(C)C)C3)[C@H](C)[C@H]12 [MEROPENEM] | 32 (≈ 83.4 µM) | ≤ 0.06 |  | ≤ 0.06 | ≤ 0.06 |  |  |  |  |  |  |  | 
12 | CCN1CCN(C(=O)N[C@@H](C(=O)N[C@@H]2C(=O)N3[C@@H]2SC(C)(C)[C@@H]3C(=O)O)c2ccccc2)C(=O)C1=O [PIPERACILLIN] | 256 (≈ 495 µM) | 64 (≈ 124 µM) |  | 1 (≈ 1.93 µM) | 64 (≈ 124 µM) |  |  | 16 (≈ 30.9 µM) |  | 2 (≈ 3.86 µM) | 128 | 0.5 (≈ 0.966 µM) | 
13 | CC1(C)S[C@@H]2[C@H](NC(=O)[C@H](C(=O)O)c3ccsc3)C(=O)N2[C@H]1C(=O)O [TICARCILLIN] | ≥ 512 | ≥ 512 | 32 | 2 (≈ 5.2 µM) | ≥ 512 | 16 | 2 |  | ≥ 512 |  |  |  | 
